Structures are written as SMILES. A value given as a limit tells only on which side of the number the result lay.

This note sets out measurements from ChEMBL document CHEMBL3286160, “Design and synthesis of a new series of modified CH-diarylpyrimidines as drug-resistant HIV non-nucleoside reverse transcriptase inhibitors” (Eur J Med Chem, 2014).

Data set [1] deals with Human immunodeficiency virus 1. Briefly: Antiviral activity against wild type HIV1 3B infected in human MT4 cells assessed as inhibition of virus-induced cytopathogenicity after 5 days by MTT assay. Particulars: Human immunodeficiency virus 1, 3B, MT4, 120 h. The format is functional, organism-based. The gist of the method:
(§1)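 MT-4 cells in exponential growth were pelleted (5 min, 220 g) and resuspended at 6×10^5 cells/mL. They were infected at the start with 100-300 CCID50 of virus stock and exposed to serial 5-fold compound dilutions in triplicate wells. Viability was read by MTT at 540 and 690 nm after 5 days, using the median OD of three wells. EC50 is the concentration giving 50% protection from viral cytopathic effect.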

Data set [2] deals with Human immunodeficiency virus 1. As to the kind of experiment: Antiviral activity against HIV1 harboring reverse transcriptase K103N/Y181C mutant infected in human MT4 cells assessed as inhibition of virus-induced cytopathogenicity after 5 days by MTT assay. The note with it: Human immunodeficiency virus 1, MT4, 120 h. The format is functional, organism-based. The method, boiled down: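 MT-4 cells (6×10^5 cells/mL after spinning at 220 g for 5 min) infected with 100-300 CCID50 of the double RT mutant strain derived from wild-type LAI. Serial 5-fold compound dilutions tested in triplicate alongside mock-infected wells. Viability read by MTT at 540 and 690 nm on day 5, using the median OD of three wells. IC50 is the concentration giving 50% protection from viral cytopathic effect.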

Data set [3] relates to Human immunodeficiency virus 2. As to the kind of experiment: Antiviral activity against HIV2 ROD infected in human MT4 cells assessed as inhibition of virus-induced cytopathogenicity after 5 days by MTT assay. The format is functional, organism-based. The note with it: Human immunodeficiency virus 2, ISOLATE ROD, MT4, 120 h. The gist of the method:
as §1

Data set [4] can be described thus: Cytotoxicity against human MT4 cells after 5 days by MTT assay. The format is cell-based. The method, boiled down: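 Mock-infected MT-4 cells received culture medium in place of virus, at 6×10^5 cells/mL, run in parallel triplicate wells with serial 5-fold compound dilutions. After 5 days, MTT reduction was read at 540 and 690 nm, using the median OD of three wells. CC50 is the concentration lowering OD540 of the mock-infected control by 50%.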

Data set [5] is described as follows: Selectivity index, ratio of CC50 for human MT4 cells to IC50 for wild type HIV1 3B. The data set is classed as functional.
Data set [6] has as its system Human immunodeficiency virus 1. As to the kind of experiment: Ratio of zidovudine IC50 to compound IC50 for wild type HIV1 3B. The format is functional.
The nature of data set [7]: Ratio of compound selectivity index to zidovudine selectivity index for human MT4 cells.

Turning to `N#C/C=C/c1ccc(C(NC2CC2)c2ccnc(Nc3ccc(C#N)cc3)n2)cc1` (stereo not given), the figures for the half-maximal inhibitory concentration (IC50) in data set [1], in data set [2] and in data set [3] were 0.196 µM, > 56.1 µM and > 56.1 µM, respectively. Further, the CC50 at 120 h in data set [4] came to 56.1 µM. In data set [5], the “Ratio CC50/IC50” value was 287.
In the case of `CCNC(c1ccnc(Nc2ccc(C#N)cc2)n1)c1ccccc1Cl` (stereo not given), the results for the IC50 in data set [1], in data set [2] and in data set [3] were 0.35 µM, > 39.4 µM and > 39.4 µM, respectively. This compound also returned a CC50 at 120 h in data set [4] of 39.4 µM. Also, the “Ratio CC50/IC50” value in data set [5] is listed as 113.
On to `Cc1cn([C@H]2C[C@H](N=[N+]=[N-])[C@@H](CO)O2)c(=O)[nH]c1=O` [ZIDOVUDINE], for which the IC50 was 0.0066 µM in data set [1], 0.0077 µM in data set [2] and 0.0017 µM in data set [3]. The 50% cytotoxic concentration (CC50) at 120 h in data set [4] is > 93.5 µM. Moreover, the “Ratio CC50/IC50” value in data set [5] was >14124.
Regarding `CC(C)NC(c1ccc(C#N)cc1)c1ccnc(Nc2ccc(C#N)cc2)n1` (stereo not given), the IC50 in data set [1], in data set [2] and in data set [3] was > 69.2 µM throughout. In data set [4], this compound returned a CC50 at 120 h of 69.2 µM.
Turning to `CCNC(c1ccc(/C=C/C#N)cc1)c1ccnc(Nc2ccc(C#N)cc2)n1` (stereo not given), the IC50 was 0.192 µM in data set [1], > 37.3 µM in data set [2] and > 37.3 µM in data set [3]. Also, the 50% cytotoxic concentration (CC50) at 120 h in data set [4] stood at 37.3 µM. Further, in data set [5], the “Ratio CC50/IC50” value worked out at 194.
Regarding `CC(C)NC(c1ccnc(Nc2ccc(C#N)cc2)n1)c1ccccc1Cl` (stereo not given), the IC50 in data set [1] was 0.04 µM; in data set [2] it was > 35.5 µM; in data set [3], > 35.5 µM. In data set [4], the midpoint of cytotoxicity, the CC50 at 120 h, lay at 35.5 µM. Further, the “Ratio CC50/IC50” value in data set [5] came to 879.
As to `N#Cc1ccc(Nc2nccc(C(NC3CC3)c3ccccc3Cl)n2)cc1` (stereo not given), the IC50 in data set [1] was 0.12 µM; in data set [2], > 37.9 µM; in data set [3] it was > 37.9 µM. Moreover, the CC50 at 120 h in data set [4] was 37.9 µM. The “Ratio CC50/IC50” value in data set [5] is recorded as 317.
`CC(O)CNC(c1ccc(C#N)cc1)c1ccnc(Nc2ccc(C#N)cc2)n1` (stereo not given): the IC50 was 23.9 µM in data set [1], > 65 µM in data set [2] and > 65 µM in data set [3]. Also, the CC50 at 120 h in data set [4] is > 65 µM. The “Ratio CC50/IC50” value in data set [5] is >3.
In the case of `Cc1ccnc2c1NC(=O)c1cccnc1N2C1CC1` [NEVIRAPINE], the 50% inhibitory concentration (IC50) worked out at 0.101 µM in data set [1] and 0.9 µM in data set [2]. Further, in data set [4], the CC50 at 120 h is > 15 µM. The “Ratio CC50/IC50” value in data set [5] is reported as >148.
On to `CNC(c1ccc(/C=C/C#N)cc1)c1ccnc(Nc2ccc(C#N)cc2)n1` (stereo not given), for which the IC50 in data set [1] was 0.108 µM; in data set [2], > 41.4 µM; in data set [3] it was > 41.4 µM. This compound also came in with a CC50 at 120 h in data set [4] of 41.4 µM. Further, the “Ratio CC50/IC50” value in data set [5] came out at 385.
For `CC(O)CNC(c1ccnc(Nc2ccc(C#N)cc2)n1)c1ccccc1Cl` (stereo not given), the 50% inhibitory concentration (IC50) is 0.33 µM in data set [1], > 34.7 µM in data set [2] and > 34.7 µM in data set [3]. The same compound gave a CC50 at 120 h in data set [4] of 34.7 µM. Also, the “Ratio CC50/IC50” value in data set [5] turned out to be 105.
Turning to `CCNC(c1ccc(C#N)cc1)c1ccnc(Nc2ccc(C#N)cc2)n1` (stereo not given), the results for the IC50 in data set [1], in data set [2] and in data set [3] were 21.1 µM, > 158 µM and > 158 µM, respectively. The compound further gave a CC50 at 120 h in data set [4] of 158 µM. The “Ratio CC50/IC50” value in data set [5] is on record as 7.
With `CCCNC(c1ccc(C#N)cc1)c1ccnc(Nc2ccc(C#N)cc2)n1` (stereo not given), the IC50 in data set [1] is ≥ 9.45 µM; in data set [2], > 34.9 µM; in data set [3], > 34.9 µM. The same compound gave a CC50 at 120 h in data set [4] of 34.9 µM. The “Ratio CC50/IC50” value in data set [5] is listed as “<=4”.
For `N#Cc1ccc(Nc2nccc(C(NN)c3ccc(C#N)cc3)n2)cc1` (stereo not given), the IC50 in data set [1] turned out to be 0.234 µM; in data set [2], 5.95 µM; in data set [3] it was 2.92 µM. Moreover, the CC50 at 120 h in data set [4] was found to be 40.2 µM. Also, the “Ratio CC50/IC50” value in data set [5] is recorded as 172.
Consider `Nc1ccn([C@@H]2CS[C@H](CO)O2)c(=O)n1` [LAMIVUDINE], for which the IC50 in data set [1] worked out at 3.89 µM; in data set [3], 15.5 µM. For the same compound, in data set [4], the CC50 at 120 h is > 87.2 µM. Also, the “Ratio CC50/IC50” value in data set [5] is given as >22.
Take `N#C/C=C/c1ccc(C(NN)c2ccnc(Nc3ccc(C#N)cc3)n2)cc1` (stereo not given): the “Ratio IC50” value in data set [6] was determined as 4. The 50% inhibitory concentration (IC50) in data set [1] is 0.00175 µM; in data set [2], 5.33 µM; in data set [3], 5.05 µM. The compound further came in with a CC50 at 120 h in data set [4] of 186 µM. The “Ratio CC50/IC50” value in data set [5] was found to be 106367. Moreover, the ratio of compound SI to zidovudine SI in data set [7] turned out to be 7.
In the case of `CNC(c1ccnc(Nc2ccc(C#N)cc2)n1)c1ccccc1Cl` (stereo not given), the figures for the IC50 in data set [1], in data set [2] and in data set [3] were 0.063 µM, > 36.1 µM and > 6.09 µM, respectively. For the same compound, the CC50 at 120 h in data set [4] worked out at 36.1 µM. The “Ratio CC50/IC50” value in data set [5] stood at 571.
For `CC(C)Nc1cccnc1N1CCN(C(=O)c2cc3cc(NS(C)(=O)=O)ccc3[nH]2)CC1` [DELAVIRDINE], in data set [1], the IC50 was found to be 0.81 µM. This compound also displayed a CC50 at 120 h in data set [4] of 43.8 µM. The “Ratio CC50/IC50” value in data set [5] was >54.
As for `O=C1Nc2ccc(Cl)cc2[C@@](C#CC2CC2)(C(F)(F)F)O1` [EFAVIRENZ], the figures for the IC50 in data set [1] and in data set [2] were 0.0226 µM and 0.16 µM, respectively. Moreover, the “Ratio CC50/IC50” value in data set [5] is >280.
With `N#Cc1ccc(Nc2nccc(C(NC3CC3)c3ccc(C#N)cc3)n2)cc1` (stereo not given), the IC50 in data set [1], in data set [2] and in data set [3] was > 34.7 µM each time. Besides, the CC50 at 120 h in data set [4] was determined as 34.7 µM. Further, the “Ratio CC50/IC50” value in data set [5] is <1.
`CC(C)NC(c1ccc(/C=C/C#N)cc1)c1ccnc(Nc2ccc(C#N)cc2)n1` (stereo not given): the IC50 in data set [1] was 0.08 µM; in data set [2] it was > 32.3 µM; in data set [3], > 32.3 µM. For the same compound, the CC50 at 120 h in data set [4] worked out at 32.3 µM. Moreover, the “Ratio CC50/IC50” value in data set [5] was 405.
With `CCCNC(c1ccnc(Nc2ccc(C#N)cc2)n1)c1ccccc1Cl` (stereo not given), the IC50 in data set [1] is 0.048 µM; in data set [2], > 68.5 µM; in data set [3] it was > 68.5 µM. The same compound came in with a cytotoxic concentration (CC50) at 120 h in data set [4] of 68.5 µM. For the same compound, the “Ratio CC50/IC50” value in data set [5] came out at 1422.
As for `CNC(c1ccc(C#N)cc1)c1ccnc(Nc2ccc(C#N)cc2)n1` (stereo not given), the IC50 is 15.2 µM in data set [1], > 189 µM in data set [2] and > 189 µM in data set [3]. Further, in data set [4], the midpoint of cytotoxicity, the CC50 at 120 h, lay at 189 µM. Also, the “Ratio CC50/IC50” value in data set [5] was 12.
For `CCCNC(c1ccc(/C=C/C#N)cc1)c1ccnc(Nc2ccc(C#N)cc2)n1` (stereo not given), the values for the IC50 in data set [1], in data set [2] and in data set [3] were 0.107 µM, > 37.3 µM and > 37.3 µM, respectively. In data set [4], this compound showed a CC50 at 120 h of 34 µM. The “Ratio CC50/IC50” value in data set [5] worked out at 319.
